Measured values published in ChEMBL document CHEMBL3632558, “Synthesis, antimycobacterial and antibacterial activity of l-[(1R,2S)-2-fluorocyclopropyl]naphthyridone derivatives containing an oxime-functionalized pyrrolidine moiety” (2015).
≈ marks a conversion by molar mass, not a printed value.

tested on: Mycobacterium tuberculosis; test: Antimycobacterial activity against multidrug-resistant Mycobacterium tuberculosis 6133 by alamar blue assay; format: functional
Procedure, shortened: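 Microplate Alamar Blue Assay; MIC is the lowest concentration giving ≥90% reduction in fluorescence relative to the mean of replicate bacterium-only controls. MDR strain 6133 is resistant to isoniazid and rifampicin.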

| Compound | MIC90 [µg/mL] |
| --- | --- |
| NCC1CN(c2nc3c(cc2F)c(=O)c(C(=O)O)cn3[C@@H]2C[C@@H]2F)C/C1=N\OCc1ccc(F)cc1 (stereo partly specified) | 0.043 (≈ 0.0857 µM) |
| Cc1ccc(CO/N=C2\CN(c3nc4c(cc3F)c(=O)c(C(=O)O)cn4[C@@H]3C[C@@H]3F)CC2CN)cc1 (stereo partly specified) | 0.03 (≈ 0.0603 µM) |
| NCC1CN(c2nc3c(cc2F)c(=O)c(C(=O)O)cn3[C@@H]2C[C@@H]2F)C/C1=N\OCc1ccc2c(c1)OCO2 (stereo partly specified) | 0.054 (≈ 0.102 µM) |
| NCC1CN(c2nc3c(cc2F)c(=O)c(C(=O)O)cn3[C@@H]2C[C@@H]2F)C/C1=N\OCc1ccccc1 (stereo partly specified) | 0.125 (≈ 0.259 µM) |
| NNC(=O)c1ccncc1 [ISONIAZID] | 4 (≈ 29.2 µM) |
| CO[C@H]1/C=C/O[C@@]2(C)Oc3c(C)c(O)c4c(O)c(c(/C=N/N5CCN(C)CC5)c(O)c4c3C2=O)NC(=O)/C(C)=C\C=C\[C@H](C)[C@H](O)[C@@H](C)[C@@H](O)[C@@H](C)[C@H](OC(C)=O)[C@@H]1C [RIFAMPIN] | > 40 |
